# Active and inactive are the calls of the source. No cut-off for these calls is given here.
# How the values were obtained:
# Pseudomonas aeruginosa = experiment: Antibacterial activity against Pseudomonas aeruginosa at 128 ug/mL by broth micro dilution method; type: functional, organism-based
# Enterococcus faecalis [1] = experiment: Antibacterial activity against Enterococcus faecalis by broth micro dilution method; type: functional
# How it was run: (§1)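 MIC90 was found by broth microdilution following NCCLS methods. Compounds were tested up to a top concentration of […]. Linezolid and trovafloxacin served as positive controls and DMSO as the negative control.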
# Escherichia coli [2] = experiment: Antibacterial activity against Escherichia coli LCB0010 at 128 ug/mL by broth micro dilution method; type: functional, organism-based
# Enterococcus faecium [3] = experiment: Antibacterial activity against vancomycin-resistant Enterococcus faecium by broth micro dilution method; type: functional; details: for MIC90: Enterococcus faecium
# How it was run: (§2)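 MIC90 was determined by broth microdilution following NCCLS methods. Linezolid and trovafloxacin were run as positive controls, with DMSO as the negative control. Compounds were tested up to a top concentration of 128.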
# [4] = test system: Staphylococcus epidermidis; experiment: Antibacterial activity against Staphylococcus epidermidis by broth micro dilution method; type: functional; how it was run: as §2
# Escherichia coli [5] = experiment: Antibacterial activity against Escherichia coli LCB0012 by broth micro dilution method; type: functional; how it was run: as §1
# Enterococcus faecium [6] = experiment: Antibacterial activity against Enterococcus faecium by broth micro dilution method; type: functional; how it was run: as §1
# Staphylococcus aureus [7] = experiment: Antibacterial activity against Staphylococcus aureus by broth micro dilution method; type: functional; how it was run: as §1
# Klebsiella pneumoniae = experiment: Antibacterial activity against Klebsiella pneumoniae at 128 ug/mL by broth micro dilution method; type: functional, organism-based
# Haemophilus influenzae [8] = experiment: Antibacterial activity against Haemophilus influenzae by broth micro dilution method; type: functional; how it was run: as §1
# Moraxella catarrhalis [9] = experiment: Antibacterial activity against Moraxella catarrhalis by broth micro dilution method; type: functional; how it was run: as §1
# Enterococcus faecalis [10] = experiment: Antibacterial activity against vancomycin and linezolid-resistant Enterococcus faecalis by broth micro dilution method; type: functional; how it was run: as §2
# [11] = test system: Staphylococcus epidermidis; experiment: Antibacterial activity against methicillin-resistant Staphylococcus epidermidis by broth micro dilution method; type: functional; how it was run: as §2
# Escherichia coli [12] = experiment: Antibacterial activity against Escherichia coli LCB0011 by broth micro dilution method; type: functional; how it was run: as §1
# Staphylococcus aureus [13] = experiment: Antibacterial activity against methicillin-resistant Staphylococcus aureus by broth micro dilution method; type: functional; how it was run: as §2
# Enterococcus faecalis [14] = experiment: Antibacterial activity against vancomycin-resistant Enterococcus faecalis by broth micro dilution method; type: functional; how it was run: as §2
# Moraxella catarrhalis [15] = experiment: Antibacterial activity against Moraxella catarrhalis at 128 ug/mL by broth micro dilution method; type: functional, organism-based
# Enterococcus faecalis [16] = experiment: Antibacterial activity against Enterococcus faecalis at 128 ug/mL by broth micro dilution method; type: functional, organism-based
# Staphylococcus aureus [17] = experiment: Antibacterial activity against methicillin-resistant Staphylococcus aureus at 128 ug/mL by broth micro dilution method; type: functional, organism-based; how it was run: as §2
# Enterococcus faecium [18] = experiment: Antibacterial activity against Enterococcus faecium at 128 ug/mL by broth micro dilution method; type: functional, organism-based
# Enterococcus faecalis [19] = experiment: Antibacterial activity against vancomycin-resistant Enterococcus faecalis at 128 ug/mL by broth micro dilution method; type: functional, organism-based; how it was run: as §2
# Escherichia coli [20] = experiment: Antibacterial activity against Escherichia coli LCB0011 at 128 ug/mL by broth micro dilution method; type: functional, organism-based
# Enterococcus faecalis [21] = experiment: Antibacterial activity against vancomycin and linezolid-resistant Enterococcus faecalis at 128 ug/mL by broth micro dilution method; type: functional, organism-based; how it was run: as §2
# [22] = test system: Staphylococcus epidermidis; experiment: Antibacterial activity against Staphylococcus epidermidis at 128 ug/mL by broth micro dilution method; type: functional, organism-based
# Staphylococcus aureus [23] = experiment: Antibacterial activity against Staphylococcus aureus at 128 ug/mL by broth micro dilution method; type: functional, organism-based
# [24] = test system: Staphylococcus epidermidis; experiment: Antibacterial activity against methicillin-resistant Staphylococcus epidermidis at 128 ug/mL by broth micro dilution method; type: functional, organism-based; how it was run: as §2
# Haemophilus influenzae [25] = experiment: Antibacterial activity against Haemophilus influenzae at 128 ug/mL by broth micro dilution method; type: functional, organism-based
# [26] = test system: Mycobacterium tuberculosis; experiment: Antitubercular activity against Mycobacterium tuberculosis H37Rv ATCC 27294 by radiometric respiratory technique; type: functional
# Escherichia coli [27] = experiment: Antibacterial activity against Escherichia coli LCB0012 at 128 ug/mL by broth micro dilution method; type: functional, organism-based
# Enterococcus faecium [28] = experiment: Antibacterial activity against vancomycin-resistant Enterococcus faecium at 128 ug/mL by broth micro dilution method; type: functional, organism-based; how it was run: as §2
# [29] = test system: Mycobacterium tuberculosis; experiment: Antitubercular potency, ratio of Isoniazid MIC to drug MIC against Mycobacterium tuberculosis H37Rv ATCC 27294; type: functional
# [30] = test system: Mycobacterium tuberculosis; experiment: Antitubercular potency, ratio of Rifampicin MIC to drug MIC against Mycobacterium tuberculosis H37Rv ATCC 27294; type: functional
# [31] = test system: Mycobacterium tuberculosis; experiment: Antitubercular activity against Mycobacterium tuberculosis H37Rv ATCC 27294 at 256 ug/mL by radiometric respiratory technique; type: functional, organism-based
SMILES,Activity (Pseudomonas aeruginosa),MIC90 (Enterococcus faecalis [1]),Activity (Escherichia coli [2]),MIC90 (Enterococcus faecium [3]),MIC90 (Escherichia coli [5]),MIC90 (Staphylococcus aureus [7]),Activity (Klebsiella pneumoniae),MIC90 (Escherichia coli [12]),Activity (Moraxella catarrhalis [15]),Activity (Enterococcus faecalis [16]),Activity (Staphylococcus aureus [17]),Activity (Enterococcus faecium [18]),Activity (Enterococcus faecalis [19]),Activity (Escherichia coli [20]),Activity (Enterococcus faecalis [21]),Activity [22],Activity [24],Activity (Haemophilus influenzae [25]),MIC [26],Activity (Escherichia coli [27]),also measured
CC(=O)NC[C@H]1CN(c2ccc(N3CCOCC3)c(F)c2)C(=O)O1 [LINEZOLID],inactive,2 µg/mL,inactive,2 µg/mL,64 µg/mL,1 µg/mL,inactive,16 µg/mL,–,–,–,–,–,–,–,–,–,–,–,–,MIC90 [4]: 1 µg/mL; MIC90 (Enterococcus faecium [6]): 2 µg/mL; MIC90 (Haemophilus influenzae [8]): 16 µg/mL; MIC90 (Moraxella catarrhalis [9]): 8 µg/mL; MIC90 (Enterococcus faecalis [10]): 64 µg/mL; MIC90 [11]: 2 µg/mL; MIC90 (Staphylococcus aureus [13]): 2 µg/mL; MIC90 (Enterococcus faecalis [14]): 2 µg/mL
Cc1ccc(C2CC(=O)C(C)C(c3ccc(C)cc3)N2C(=O)Cn2cnc3ccccc32)cc1 (stereo unspecified),inactive,–,inactive,64 µg/mL,128 µg/mL,–,inactive,–,inactive,inactive,inactive,inactive,inactive,inactive,inactive,inactive,inactive,inactive,–,–,Activity (Staphylococcus aureus [23]): inactive
NNC(=O)c1ccncc1 [ISONIAZID],–,–,–,–,–,–,–,–,–,–,–,–,–,–,–,–,–,–,0.25 µg/mL,–,–
COc1ccc(C2CC(=O)C(C)C(c3ccc(OC)cc3)N2C(=O)Cn2cnc3ccccc32)cc1 (stereo unspecified),inactive,–,inactive,128 µg/mL,128 µg/mL,–,inactive,–,inactive,inactive,inactive,inactive,inactive,inactive,inactive,inactive,inactive,inactive,–,–,Activity (Staphylococcus aureus [23]): inactive
Cc1ccc(C2C(C)C(=O)C(C)C(c3ccc(C)cc3)N2C(=O)Cn2cnc3ccccc32)cc1 (stereo unspecified),inactive,128 µg/mL,inactive,32 µg/mL,–,64 µg/mL,inactive,128 µg/mL,inactive,–,–,inactive,–,–,inactive,inactive,inactive,inactive,–,–,MIC90 (Staphylococcus aureus [13]): 64 µg/mL; MIC90 (Enterococcus faecalis [14]): 128 µg/mL
COc1cc(OC)cc(C2CC(=O)C(C)C(c3cc(OC)cc(OC)c3)N2C(=O)Cn2cnc3ccccc32)c1 (stereo unspecified),inactive,–,inactive,–,–,–,inactive,–,inactive,inactive,inactive,inactive,inactive,inactive,inactive,inactive,inactive,inactive,–,inactive,Activity (Enterococcus faecium [28]): inactive; Activity (Staphylococcus aureus [23]): inactive
CC1C(=O)C(C)C(c2ccccc2Cl)N(C(=O)Cn2cnc3ccccc32)C1c1ccccc1Cl (stereo unspecified),inactive,–,inactive,–,–,64 µg/mL,inactive,–,inactive,inactive,inactive,inactive,inactive,inactive,inactive,inactive,–,inactive,–,inactive,Activity (Enterococcus faecium [28]): inactive; MIC90 [11]: 128 µg/mL
COc1ccccc1C1C(C)C(=O)C(C)C(c2ccccc2OC)N1C(=O)Cn1cnc2ccccc21 (stereo unspecified),inactive,64 µg/mL,inactive,16 µg/mL,–,32 µg/mL,inactive,–,inactive,–,inactive,inactive,inactive,inactive,inactive,inactive,inactive,inactive,128 µg/mL,inactive,Ratio [29]: 0.19; Ratio [30]: 25
CCOC(=O)C1=C(OS(=O)(=O)c2ccccc2[N+](=O)[O-])CC(c2ccccc2)N(C(=O)CCl)C1c1ccccc1 (stereo unspecified),inactive,128 µg/mL,inactive,128 µg/mL,–,64 µg/mL,inactive,128 µg/mL,inactive,–,inactive,inactive,inactive,–,inactive,inactive,inactive,inactive,–,inactive,Activity [31]: inactive
C=Cc1ccc(S(=O)(=O)OC2=C(C(=O)OCC)C(c3ccccc3)N(C(=O)CCl)C(c3ccccc3)C2)cc1 (stereo unspecified),inactive,–,inactive,–,128 µg/mL,–,inactive,128 µg/mL,inactive,inactive,inactive,inactive,inactive,–,inactive,inactive,inactive,–,–,–,Activity (Enterococcus faecium [28]): inactive; MIC90 (Haemophilus influenzae [8]): 128 µg/mL; Activity (Staphylococcus aureus [23]): inactive
CCOC(=O)C1=C(OS(=O)(=O)c2cccs2)CC(c2ccccc2)N(C(=O)CCl)C1c1ccccc1 (stereo unspecified),inactive,–,inactive,–,–,32 µg/mL,inactive,128 µg/mL,–,inactive,–,inactive,inactive,–,inactive,–,–,inactive,32 µg/mL,inactive,Activity (Enterococcus faecium [3]): 32 µg/mL; Ratio [29]: 0.78; MIC90 [4]: 64 µg/mL; MIC90 (Moraxella catarrhalis [9]): 32 µg/mL; MIC90 [11]: 128 µg/mL; MIC90 (Staphylococcus aureus [13]): 64 µg/mL; Ratio [30]: 100
CO[C@H]1/C=C/O[C@@]2(C)Oc3c(C)c(O)c4c(O)c(c(/C=N/N5CCN(C)CC5)c(O)c4c3C2=O)NC(=O)/C(C)=C\C=C\[C@H](C)[C@H](O)[C@@H](C)[C@@H](O)[C@@H](C)[C@H](OC(C)=O)[C@@H]1C [RIFAMPIN],–,–,–,–,–,–,–,–,–,–,–,–,–,–,–,–,–,–,32 µg/mL,–,–
CCOC(=O)C1=C(O)CC(c2ccccc2)N(C(=O)Cn2cnc3ccccc32)C1c1ccccc1 (stereo unspecified),inactive,128 µg/mL,inactive,64 µg/mL,–,32 µg/mL,inactive,–,–,–,inactive,inactive,inactive,inactive,–,–,inactive,inactive,16 µg/mL,inactive,Ratio [29]: 1.56; MIC90 [4]: 128 µg/mL; MIC90 (Moraxella catarrhalis [9]): 64 µg/mL; MIC90 (Enterococcus faecalis [10]): 128 µg/mL; Ratio [30]: 200
COc1ccc(C2C(C)C(=O)C(C)C(c3ccc(OC)cc3)N2C(=O)Cn2cnc3ccccc32)cc1 (stereo unspecified),inactive,64 µg/mL,inactive,16 µg/mL,128 µg/mL,16 µg/mL,inactive,–,–,–,–,inactive,inactive,inactive,inactive,inactive,inactive,inactive,64 µg/mL,–,Ratio [29]: 0.39; MIC90 (Moraxella catarrhalis [9]): 16 µg/mL; MIC90 (Staphylococcus aureus [13]): 128 µg/mL; Ratio [30]: 50
